Laboratory results reported in publication PMC5689159 (Biochemistry and Biophysics Reports, 2016).

Experiments:
[1] = target: litchi lectin (Litchi chinensis seed lectin) (Litchi chinensis); test: native gel or EMSA
litchi lectin = test: tryptophan fluorescence quenching; type: binding, Litchi chinensis; conditions: free lectin; 150 mM NaCl, 10 mM CaCl2, pH 7.5, 298 K; n = 0.9
How it was run: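 Steady-state fluorescence emission spectra of dilute lectin solutions (10−4−10−6 M) recorded at 298 K in 1 cm path-length quartz cells on a fluorescence spectrophotometer. UV–vis absorption spectra were taken under the same conditions.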

Row | Molecule | stoichiometry N [1] | Ka/ (10^4) (M^-1) (litchi lectin)
1 | litchi lectin (Litchi chinensis seed lectin) (natural protein) | 2 | 
2 | OC[C@H]1O[C@H](O[C@H]2[C@H](O)[C@@H](O)C(O)O[C@@H]2CO)[C@H](O)[C@@H](O)[C@@H]1O (some centres unmarked) [maltose] |  | 4.9 (±0.2)×10^4
